The target in assay [1] is T1, Aldo-keto reductase family 1 member C3 (Homo sapiens, UniProt P42330).
T1 sequence (P42330 whole entry): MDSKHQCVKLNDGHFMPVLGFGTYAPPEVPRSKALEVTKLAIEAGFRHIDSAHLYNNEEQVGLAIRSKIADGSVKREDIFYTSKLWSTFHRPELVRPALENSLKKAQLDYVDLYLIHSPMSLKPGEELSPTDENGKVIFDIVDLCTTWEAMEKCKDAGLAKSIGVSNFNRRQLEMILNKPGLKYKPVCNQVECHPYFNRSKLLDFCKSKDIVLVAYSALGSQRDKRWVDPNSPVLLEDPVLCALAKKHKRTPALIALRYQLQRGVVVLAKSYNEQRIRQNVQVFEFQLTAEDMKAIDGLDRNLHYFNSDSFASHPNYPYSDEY
Kind of assay: Inhibition of human recombinant AKR1C3 assessed as 1-acenaphthenol oxidation by spectrophotometry. Put shortly: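 NADH formation was monitored at 340 nm using initial velocities. IC50 was read graphically from log10[inhibitor] versus % inhibition. Ki was derived by Cheng-Prusoff for competitive inhibition.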

Assay [2] concerns the target T2, Aldo-keto reductase family 1 member C1 (Homo sapiens) (UniProt Q04828).
T2 sequence (whole entry): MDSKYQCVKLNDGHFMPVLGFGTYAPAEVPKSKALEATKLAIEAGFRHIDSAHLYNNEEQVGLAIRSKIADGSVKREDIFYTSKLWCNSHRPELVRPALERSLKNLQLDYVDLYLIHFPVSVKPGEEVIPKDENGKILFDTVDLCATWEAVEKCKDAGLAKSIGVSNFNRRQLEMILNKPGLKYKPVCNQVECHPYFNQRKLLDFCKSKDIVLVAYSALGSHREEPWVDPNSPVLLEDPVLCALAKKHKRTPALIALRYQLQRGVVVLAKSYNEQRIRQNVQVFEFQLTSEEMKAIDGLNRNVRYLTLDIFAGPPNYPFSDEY
Kind of assay: Inhibition of human recombinant AKR1C1 assessed as 1-acenaphthenol oxidation at 400 uM by spectrophotometry. Put shortly: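 Recombinant AKR1C1 (0.3 μM) oxidizing 30 μM 1-acenaphthenol with 2.3 mM NAD+ in 100 mM phosphate pH 9.0, 0.005% triton X-114, 5% DMSO. NADH increase was followed at 340 nm.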

Assay [3] has as its target T3, Aldo-keto reductase family 1 member C3 (Homo sapiens) (UniProt P42330).
T3 sequence (whole entry): T1 sequence (P42330 whole entry)
Kind of assay: Inhibition of human recombinant AKR1C3 assessed as 1-acenaphthenol oxidation at 400 uM by spectrophotometry.

In assay [4] the target is T4, Aldo-keto reductase family 1 member C1 (Homo sapiens, UniProt Q04828).
T4 sequence (Q04828 whole entry): T2 sequence (whole entry)
Kind of assay: Inhibition of human recombinant AKR1C1 assessed as 1-acenaphthenol oxidation by spectrophotometry.

In assay [5] the target is T1, Aldo-keto reductase family 1 member C3. In words: Competitive inhibition of human recombinant AKR1C3 assessed as S-tetralol oxidation by Cheng-Prusoff equation analysis. Summed up:
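NADPH formation followed fluorometrically; initial velocities measured in quadruplicate per inhibitor concentration. IC50 fitted as y = range/(1+I/IC50)^s + background, then converted to Ki with the Cheng-Prusoff equation for competitive inhibition.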

Assay [6] shares this target. In words: Inhibition of human recombinant AKR1C3 assessed as S-tetralol oxidation by micro plate fluorescence reader based assay. Put shortly: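 Fluorometric plate-reader read-out of NADPH formation as initial velocity. Each inhibitor concentration run in quadruplicate. IC50 from fit to y = range/(1+I/IC50)^s + background.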
Assay [7] concerns the target T2, Aldo-keto reductase family 1 member C1 (Homo sapiens). Kind of assay: Inhibition of human recombinant AKR1C1 assessed as S-tetralol oxidation at 300 uM by micro plate fluorescence reader based assay. Summed up: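 Buffer was 100 mM K3PO4 pH 7.0 with 200 μM NADP+ and 4% DMSO final. Inhibitor was tested at 300 μM, in quadruplicate. Rates are initial velocities.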

For assay [8], the target named is T5, Aldo-keto reductase family 1 member C4 (Homo sapiens) (UniProt P17516).
T5 sequence (whole entry): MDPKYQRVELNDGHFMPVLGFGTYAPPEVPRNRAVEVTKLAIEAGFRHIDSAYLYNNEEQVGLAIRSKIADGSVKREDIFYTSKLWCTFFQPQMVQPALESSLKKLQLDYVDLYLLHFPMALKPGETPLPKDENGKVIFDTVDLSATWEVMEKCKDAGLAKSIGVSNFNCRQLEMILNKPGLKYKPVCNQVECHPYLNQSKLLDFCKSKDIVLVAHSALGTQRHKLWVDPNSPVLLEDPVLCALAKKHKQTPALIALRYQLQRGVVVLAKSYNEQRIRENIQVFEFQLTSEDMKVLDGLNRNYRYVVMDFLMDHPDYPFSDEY
Kind of assay: Inhibition of human recombinant AKR1C4 assessed as S-tetralol oxidation at 300 uM by micro plate fluorescence reader based assay. Put shortly: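 NADPH production was measured fluorometrically. Inhibitor was tested at 300 μM, quadruplicate wells. Inhibition was taken from initial velocities.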

Molecules are shown by their SMILES.

Our source for the Ki, inhibition and IC50 values is ChEMBL document CHEMBL2169790, “Selective inhibitors of aldo-keto reductases AKR1C1 and AKR1C3 discovered by virtual screening of a fragment library” (J Med Chem, 2012).

A word on the Ki: it is the equilibrium dissociation constant of an inhibitor or competing ligand from its target. What is called inhibition is how much of the control response was suppressed. The term IC50 denotes the concentration that gives 50% inhibition.

For the molecule `Cc1ccc(S(=O)(=O)Nc2cccc(C(=O)O)c2)cc1`, the Ki in assay [1] turned out to be 111 µM. Moreover, the inhibition in assay [2] came to 43.1%.
For the molecule `CC(=O)Nc1ccc(C(C#N)c2ccccc2)cc1` (stereo not drawn), in assay [1], the Ki stood at 87 µM.
For `O=C(O)c1cc(NC(=O)c2ccccc2F)ccc1O`, the results for the inhibition in assay [3] and in assay [2] were 48.8% and 30.1%, respectively.
On to `Cc1ccn(Cc2cc(C(=O)O)c3ccccc3n2)n1`, for which the inhibitory constant (Ki) in assay [1] stood at 117 µM.
For `Cc1cccc(C(=O)Nc2ccccc2C(N)=O)c1`, the inhibition was 10.8% in assay [3] and less than 10% in assay [2].
Consider `O=C(CSc1ncnc2[nH]cnc12)Nc1ccccn1`, for which the inhibition constant (Ki) in assay [4] is 69 µM. Also, in assay [3], the inhibition was 44.3%.
Consider `O=C(O)c1cc(-c2cccc(O)c2)nc2ccccc12`, for which the Ki in assay [1] worked out at 54 µM.
As for `O=CN1CCN(C(=O)c2ccc3ccccc3c2)CC1`, the Ki in assay [4] worked out at 64 µM. Besides, in assay [3], the inhibition is 46.7%.
Regarding `Cc1cc(C(=O)Nc2ccc(O)c(C(=O)O)c2)oc1C`, the Ki in assay [1] turned out to be 82 µM. In addition, the inhibition in assay [2] was less than 10%.
For `Cc1cc(Nc2cc(C(=O)O)ccc2C)nc(C)n1`, in that order: 144 µM and 39.5%.
For `O=C(O)c1ccc(CNCc2ccccn2)cc1`, the inhibition in assay [3] was 51.2%; in assay [2], less than 10%.
In the case of `O=C(O)CNC=C1C(=O)CC(c2ccccc2)CC1=O` (stereo not drawn), in assay [3], the inhibition is 18.4%.
For `O=C(O)c1cccc(Nc2nc3ccccc3[nH]2)c1`, the Ki in assay [1] was found to be 142 µM. Also, the inhibition in assay [2] is less than 10%.
On to `O=C(NCc1cc(=O)[nH]cn1)c1cc2ccccn2n1`, for which the Ki in assay [1] stood at 118 µM. The inhibition in assay [2] is less than 10%.
As for `O=C1COc2ccc(C(=O)c3ccccc3)cc2CN1`, in assay [1], the Ki amounted to 76 µM.
Consider `O=C1CCC2(c3ccccc3)Nc3ccccc3N12` (stereo not drawn), for which the inhibitory constant (Ki) stood at 32 µM in assay [1] and 2.73 µM in assay [5]. For the same molecule, in assay [6], the half-maximal inhibitory concentration (IC50) came out at 5.46 µM. For the same molecule, in assay [2], the inhibition was found to be 43.5%.
`O=C(O)CCNS(=O)(=O)c1ccc2ccccc2c1`: in assay [1], the inhibition constant Ki came to 148 µM.
Consider `CN(c1ccc(C(=O)O)cc1)S(=O)(=O)c1ccccc1`, for which, in assay [1], the Ki amounted to 148 µM.
Consider `NC(=O)c1ccccc1NC(=O)c1ccncc1`, for which the inhibition in assay [3] came to 17.8%; in assay [2], 22.5%.
Turning to `Cc1oc(C(N)=O)cc1COc1ccccc1C(N)=O`, the Ki in assay [4] amounted to 122 µM. In assay [3], the inhibition came to 53.4%.
Turning to `NC(=O)c1ccccc1/N=C/c1cccc(O)c1`, the Ki in assay [1] was 36 µM. Besides, in assay [2], the inhibition was less than 10%.
As to `O=C(O)c1cccc(NCC(=O)c2ccccc2)c1`, the Ki in assay [1] was 72 µM. Besides, the inhibition in assay [2] was found to be 44.8%.
On to `Cc1ccc(NC(=O)c2cccnc2)c(C(=O)O)c1`, for which the inhibition in assay [3] came to 33.1%; in assay [2], 47.4%.
As to `O=C(O)CCNc1cc2ccccc2cc1C(=O)O`, the Ki in assay [1] worked out at 44 µM.
Consider `O=C(CC1SC(=O)NC1=O)Nc1ccccc1O` (stereo not drawn), for which the Ki in assay [1] amounted to 2 µM; in assay [5], 0.107 µM. Also, the IC50 in assay [6] was 0.213 µM. The inhibition in assay [7] was 37%; in assay [8], 35%; in assay [2] it was less than 10%.
